Where only a bound is given, the exact number is not on record here.

The test deals with Serotonin 3 (5-HT3) receptor (Rattus norvegicus) (UniProt P35563+Q9JJ16). Nature of the test: Antagonist potency to 5-hydroxytryptamine 3 receptor was assayed by antagonism of the 5-HT-evoked reflex bradycardia [Bezold-Jarisch(BJ) reflex] in rats. It counts as functional. A digest of the protocol: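 Male rats (260–290 g) anesthetized with urethane (1.25 g/kg ip); blood pressure and heart rate recorded. 5-HT given repeatedly at a submaximal 6 μg/kg iv, and heart-rate changes quantified. Test drug given iv before 5-HT. ID50 is the dose that cuts the 5-HT-evoked response to 50% of control.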
Molecule `CC1Cc2ccccc2N1C(=O)NC1CC2CCC(C1)N2C` (centres undefined) returned an ID50 of 0.8 µg/kg.

For `CN1C2CCC1CC(NC(=O)n1ccc3ccccc31)C2` (centres undefined), the ID50 was 7.1 µg/kg.

In turn, `CC1N(C(=O)NC2CC3CCC(C2)N3C)c2ccccc2C1(C)C` (centres undefined) came in with an ID50 of 1.4 µg/kg.

Take `CC1c2ccccc2N(C(=O)NC2CC3CCC(C2)N3C)C1C` (centres undefined): the ID50 is 0.5 µg/kg.

`CN1C2CCC1CC(NC(=O)N1CCc3cc(Cl)ccc31)C2` (centres undefined) yielded an ID50 greater than 10 µg/kg.

Regarding `CCN1C2CCC1CC(NC(=O)N1CCc3ccccc31)C2` (centres undefined), the ID50 was greater than 10 µg/kg.

As to `CN1C2CCC1CC(NC(=O)N1CC3(CCCC3)c3ccccc31)C2` (centres undefined), the ID50 came out at 1.2 µg/kg.

`CN1C2CCCC1CC(NC(=O)N1CCc3ccccc31)C2` (centres undefined) showed an ID50 of 12.5 µg/kg.

Take `CN1C2CCC1CC(NC(=O)N1CCc3cc(F)ccc31)C2` (centres undefined): the ID50 is greater than 10 µg/kg.

Regarding `CN1C2CCC1CC(NC(=O)N1CCCc3ccccc31)C2` (centres undefined), the ID50 is greater than 100 µg/kg.

For `COc1ccc2c(c1)CCN2C(=O)NC1CC2CCC(C1)N2C` (centres undefined), the ID50 was greater than 10 µg/kg.

As for `CN1C2CCC1CC(NC(=O)N1CC3(CCCCC3)c3ccccc31)C2` (centres undefined), the ID50 worked out at 3.6 µg/kg.

`CN1C2CCC1CC(OC(=O)N1CCc3ccccc31)C2` (centres undefined) came in with an ID50 of 4.3 µg/kg.

`CN1C2CCC1CC(NC(=O)N1CCc3ccccc31)C2` (centres undefined) gave an ID50 of 1.4 µg/kg.

Consider `CN1C2CCC1CC(NC(=O)C1=CC(C)(C)c3ccccc31)C2` (centres undefined), for which the ID50 was 1 µg/kg.

`CN1C2CCC1CC(NC(=O)N1CC3(CC3)c3ccccc31)C2` (centres undefined): the ID50 is 3.5 µg/kg.

Molecule `Cc1cn(C(=O)NC2CC3CCC(C2)N3C)c2ccccc12` (centres undefined) registered an ID50 of 1.6 µg/kg.

The molecule `CCc1cn(C(=O)NC2CC3CCC(C2)N3C)c2ccccc12` (centres undefined) registered an ID50 of 2 µg/kg.

On to `CC1CN(C(=O)NC2CC3CCC(C2)N3C)c2ccccc21` (centres undefined), for which the ID50 was 3 µg/kg.

The molecule `CN1C2CCC1CC(NC(=O)n1cc(-c3ccccc3)c3ccccc31)C2` (centres undefined) yielded an ID50 of 5.1 µg/kg.

The molecule `CN1C2CCC1CC(NC(=O)N1CC(c3ccccc3)c3ccccc31)C2` (centres undefined) had an ID50 of 1.8 µg/kg.

In turn, `CCC1CN(C(=O)NC2CC3CCC(C2)N3C)c2ccccc21` (centres undefined) displayed an ID50 of 1.5 µg/kg.

In turn, `CN1C2CCCC1CC(NC(=O)c1nn(C)c3ccccc13)C2` (centres undefined) showed an ID50 of 0.7 µg/kg.

For `CN1C2CCC1CC(NC(=O)N1CCc3cc([N+](=O)[O-])ccc31)C2` (centres undefined), the ID50 was greater than 10 µg/kg.

These data come from ChEMBL document CHEMBL1124838, “5-Hydroxytryptamine (5-HT3) receptor antagonists. 2. 1-Indolinecarboxamides” (J Med Chem, 1990).
